One assay has as its target O-acyltransferase (Oryctolagus cuniculus, UniProt G1SFD9). Kind of assay: In vitro inhibition of Acyl coenzyme A:cholesterol acyltransferase using intestinal microsomes isolated from cholesterol fed rabbits. Also on record: species or system Intestine.
O-acyltransferase, sequence (G1SFD9 1-524): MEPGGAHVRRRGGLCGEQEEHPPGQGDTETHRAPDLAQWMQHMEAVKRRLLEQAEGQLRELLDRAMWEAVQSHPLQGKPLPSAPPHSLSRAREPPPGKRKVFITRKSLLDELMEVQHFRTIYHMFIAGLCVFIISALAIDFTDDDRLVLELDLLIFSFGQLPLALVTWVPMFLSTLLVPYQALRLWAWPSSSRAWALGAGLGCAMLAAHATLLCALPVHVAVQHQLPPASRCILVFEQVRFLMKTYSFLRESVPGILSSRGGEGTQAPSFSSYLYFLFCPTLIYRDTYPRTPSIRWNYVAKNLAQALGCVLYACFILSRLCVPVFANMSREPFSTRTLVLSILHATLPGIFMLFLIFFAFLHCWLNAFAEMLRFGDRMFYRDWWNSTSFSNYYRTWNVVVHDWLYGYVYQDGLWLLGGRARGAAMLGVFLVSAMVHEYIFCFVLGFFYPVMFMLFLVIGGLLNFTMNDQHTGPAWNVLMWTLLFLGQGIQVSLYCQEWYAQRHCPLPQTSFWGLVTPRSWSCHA
Turning to `CC(C)c1cccc(C(C)C)c1NC(=NC#N)NCC1(c2ccccc2)CCCC1`, the IC50 stood at 10000 nM.

Take `CC(C)c1cccc(C(C)C)c1NC(=O)NCCC(c1ccccc1)c1ccccc1`: the IC50 came to 140 nM.

`O=C(NCC1(c2ccccc2)CCCC1)Nc1ccc(F)cc1F` showed an IC50 of 1300 nM.

As to `CCCCC(CCCC)(CNC(=O)Nc1c(C(C)C)cccc1C(C)C)c1ccccc1`, the IC50 turned out to be 30 nM.

On to `Cc1ccc(NC(=O)NCC2(c3ccccc3)CCCCC2)cc1`, for which the midpoint of inhibition, the IC50, lay at 4500 nM.

`O=C(NCC1(c2ccccc2)CCCCC1)Nc1ccc(I)cc1` yielded an IC50 of 2300 nM.

Compound `O=C(NCC1(c2ccccc2)CCCC1)Nc1c(Cl)cccc1Cl` had an IC50 of 240 nM.

Compound `CCCCCC(CCCCC)(CNC(=O)Nc1c(C(C)C)cccc1C(C)C)c1ccccc1` yielded an IC50 of 26 nM.

Compound `COc1cc(OC)c(NC(=O)NCC2(c3ccccc3)CCCC2)c(OC)c1` yielded an IC50 of 1400 nM.

Consider `CC(C)c1cccc(C(C)C)c1OC(=O)NCC1(c2ccccc2)CCCC1`, for which half-maximal inhibition (IC50) required 49 nM.

As for `CC(C)c1ccc(NC(=O)NCC2(c3ccccc3)CCCCC2)cc1`, the midpoint of inhibition, the IC50, lay at 1500 nM.

For the compound `Cc1cccc(NC(=O)NCC2(c3ccccc3)CCCCC2)c1`, the IC50 worked out at 2800 nM.

`CC(C)c1cccc(C(C)C)c1NC(=O)NC(Cc1ccccc1)c1ccccc1` (configuration not stated) yielded an IC50 of 31 nM.

Consider `Cc1cccc(C(C)C)c1NC(=O)NCC1(c2ccccc2)CCCCC1`, for which the IC50 turned out to be 58 nM.

In the case of `CC(C)c1cccc(C(C)C)c1N=C(N)NCC1(c2ccccc2)CCCC1`, the IC50 turned out to be 12000 nM.

`CC(C)c1ccccc1NC(=O)NCC1(c2ccccc2)CCCCC1`: the IC50 was found to be 390 nM.

`CC(C)c1cccc(C(C)C)c1NC(=O)NCCc1ccccc1` displayed an IC50 of 88 nM.

With `CCc1cccc(C(C)C)c1NC(=O)NCC1(c2ccccc2)CCCCC1`, it took 20 nM to reach half-maximal inhibition (IC50).

Consider `CC(C)c1cccc(C(C)C)c1NC(=O)NCC1(c2cccs2)CCCC1`, for which the IC50 came to 12 nM.

`Cc1ccc(C)c(NC(=O)NCC2(c3ccccc3)CCCCC2)c1` returned an IC50 of 470 nM.

Take `O=C(NCC1(c2ccccc2)CCCCC1)Nc1cccc(Cl)c1Cl`: 1300 nM corresponded to half-maximal inhibition (IC50).

In turn, `COc1ccc(NC(=O)NCC2(c3ccccc3)CCCCC2)cc1` came in with an IC50 of 4900 nM.

Compound `O=C(NCC1(c2ccccc2)CCCCC1)Nc1ccc(Cl)cc1` registered an IC50 of 2200 nM.

The compound `CC(C)c1cccc(C(C)C)c1NC(=O)NCC(c1ccccc1)C(C)(C)C` (configuration not stated) came in with an IC50 of 160 nM.

As for `CC(C)c1cccc(C(C)C)c1NC(=O)NCC1(c2cccnc2)CCCC1`, the IC50 was determined as 97 nM.

`Cc1ccc(NC(=O)NCC2(c3ccccc3)CCCCC2)c(C)c1` yielded an IC50 of 5500 nM.

`O=C(NCC1(c2ccccc2)CCCCC1)Nc1ccccc1C(F)(F)F` came in with an IC50 of 200 nM.

For the compound `Cc1cccc(C(C)(C)C)c1NC(=O)NCC1(c2ccccc2)CCCCC1`, 54 nM corresponded to half-maximal inhibition (IC50).

The compound `O=C(NCC1(c2ccccc2)CCCC1)Nc1c(F)cc(F)cc1F` gave an IC50 of 870 nM.

For the compound `CC(C)c1cccc(C(C)C)c1NC(=O)Nc1ccccc1`, half-maximal inhibition (IC50) was put at 910 nM.

Turning to `CC(C)c1cccc(C(C)C)c1NC(=O)NCC1(c2ccccc2)CCCC1`, it took 17 nM to reach half-maximal inhibition (IC50).

As for `COc1ccccc1NC(=O)NCC1(c2ccccc2)CCCCC1`, the IC50 was 270 nM.

For the compound `CC(C)c1cccc(C(C)C)c1NC(=O)NC1(c2ccccc2)CCCC1`, the IC50 came to 65 nM.

In turn, `CCCC(CCC)(CNC(=O)Nc1c(C(C)C)cccc1C(C)C)c1ccccc1` showed an IC50 of 30 nM.

In turn, `Cc1ccccc1NC(=O)NCC1(c2ccccc2)CCCCC1` registered an IC50 of 640 nM.

Compound `Cc1cccc(C(C)(C)C)c1NC(=O)NCC1(c2ccccc2)CCCC1` yielded a concentration for half-maximal inhibition (IC50) of 18 nM.

The compound `CC(C)c1cccc(C(C)C)c1NC(=O)NCC1c2ccccc2-c2ccccc21` returned an IC50 of 27 nM.

Compound `Cc1cccc(C)c1NC(=O)NCC1(c2ccccc2)CCCC1` displayed an IC50 of 190 nM.

In turn, `CC(C)c1cccc(C(C)C)c1NC(=O)NCCc1ccc2ccccc2c1` registered an IC50 of 39 nM.

`CC(C)c1cccc(C(C)C)c1NC(=O)NCCc1cccc2ccccc12` displayed an IC50 of 41 nM.

`CC(C)c1cccc(C(C)C)c1NC(=O)NC1CCCc2ccccc21` (configuration not stated) returned an IC50 of 850 nM.

In turn, `CCCCCCC(CCCCCC)(CNC(=O)Nc1c(C(C)C)cccc1C(C)C)c1ccccc1` came in with an IC50 of 120 nM.

`CC(C)c1cccc(C(C)C)c1NC(=S)NCC1(c2ccccc2)CCCC1` returned an IC50 of 2330 nM.

With `CC(C)c1cccc(C(C)C)c1NC(=O)NCC1(c2ccccc2)CCC1`, it took 28 nM to reach half-maximal inhibition (IC50).

`CCOC(=O)c1ccccc1NC(=O)NCC1(c2ccccc2)CCCCC1` yielded an IC50 of 4200 nM.

`O=C(NCC1(c2ccccc2)CCCCC1)Nc1ccc(Cl)c(Cl)c1` displayed an IC50 of 3800 nM.

Compound `CCc1cccc(C(C)C)c1NC(=O)NCC1(c2ccccc2)CCCC1` came in with an IC50 of 25 nM.

`Cc1cc(C)c(NC(=O)NCC2(c3ccccc3)CCCC2)c(C)c1` gave an IC50 of 3300 nM.

Regarding `CC(C)c1cccc(C(C)C)c1NC(=O)NCC1(c2ccc3ccccc3c2)CCCC1`, 260 nM corresponded to half-maximal inhibition (IC50).

Consider `CC(C)c1cccc(C(C)C)c1NC(=O)NCC1(c2ccsc2)CCCC1`, for which the IC50 was 18 nM.

In turn, `CC(C)c1cccc(C(C)C)c1NC(=O)NC(=O)C1(c2ccccc2)CCCC1` gave an IC50 of 160 nM.

`CN(C)c1cccc(N(C)C)c1NC(=O)NCC1(c2ccccc2)CCCC1`: the IC50 stood at 110 nM.

Compound `CC(C)c1cccc(C(C)C)c1NC(=O)NCC(C)(C)c1ccccc1` yielded an IC50 of 26 nM.

As to `O=C(NCC1(c2ccccc2)CCCC1)Nc1c(Cl)cc(Cl)cc1Cl`, the IC50 worked out at 960 nM.

The compound `CCC(CC)(CNC(=O)Nc1c(C(C)C)cccc1C(C)C)c1ccccc1` gave an IC50 of 17 nM.

Turning to `CC(C)c1cccc(C(C)C)c1NC(=O)NCC1(c2ccccc2)CC1`, the IC50 stood at 18 nM.

Compound `COc1cccc(NC(=O)NCC2(c3ccccc3)CCCCC2)c1` gave an IC50 of 2500 nM.

In the case of `CCc1cccc(CC)c1NC(=O)NCC1(c2ccccc2)CCCC1`, the IC50 was 56 nM.

As to `Cc1cccc(C(C)C)c1NC(=O)NCC1(c2ccccc2)CCCC1`, the concentration for half-maximal inhibition (IC50) came out at 16 nM.

Consider `CC(C)c1cccc(C(C)C)c1NC(=O)NCCCc1ccccc1`, for which the midpoint of inhibition, the IC50, lay at 191 nM.

On to `CC(C)c1cccc(C(C)C)c1NC(=O)NC(C)(C)Cc1ccccc1`, for which the IC50 was 77 nM.

As to `CC(C)c1cccc(C(C)C)c1NC(=O)NCC1(c2ccccc2)CCCCC1`, the IC50 amounted to 21 nM.

In turn, `O=C(NCC1(c2ccccc2)CCCCC1)Nc1ccccc1` displayed an IC50 of 2300 nM.

`CCc1cccc(CC)c1NC(=O)NCC1(c2ccccc2)CCCCC1` had an IC50 of 51 nM.

`Cc1cccc(C)c1NC(=O)NCC1(c2ccccc2)CCCCC1` came in with an IC50 of 120 nM.

In turn, `CC(C)c1cccc(C(C)C)c1NC(=O)NCc1ccccc1` registered an IC50 of 360 nM.

As for `CCOC(=O)c1ccc(NC(=O)NCC2(c3ccccc3)CCCCC2)cc1`, half-maximal inhibition (IC50) was put at 6100 nM.

On to `CC(C)c1cccc(C(C)C)c1NC(=O)NC1CC1c1ccccc1` (configuration not stated), for which half-maximal inhibition (IC50) was put at 2000 nM.

On to `CC(C)c1cccc(C(C)C)c1NS(=O)(=O)NCC1(c2ccccc2)CCCC1`, for which the IC50 was 180 nM.

Regarding `CC(C)c1cccc(C(C)C)c1NC(=O)NCC1(c2cccc3ccccc23)CCCC1`, the IC50 was 34 nM.

Take `O=C(NCC1(c2ccccc2)CCCCC1)Nc1cc(Cl)ccc1Cl`: half-maximal inhibition (IC50) required 2700 nM.

Another assay is filed under the species Rattus norvegicus. Briefly: Percent change in total cholesterol (TC) in cholic acid, cholesterol and peanut oil fed rats. The format is functional. A digest of the protocol:
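Rats fed a diet of cholic acid (0.3%), cholesterol (1.5%) and peanut oil (5.5%) received each compound in the diet at 0.05% for one week. Plasma total cholesterol was measured and expressed as percent change from control. Significance versus control was tested.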
Take `Cc1cccc(C(C)C)c1NC(=O)NCC1(c2ccccc2)CCCCC1`: the Change is reported as -56%.

With `CCc1cccc(C(C)C)c1NC(=O)NCC1(c2ccccc2)CCCCC1`, the Change was -70%.

In the case of `Cc1cccc(C(C)(C)C)c1NC(=O)NCC1(c2ccccc2)CCCCC1`, the Change is reported as -51%.

Take `CC(C)c1cccc(C(C)C)c1NC(=O)NCC1(c2ccccc2)CCCC1`: the Change was -73%.

Consider `Cc1cccc(C(C)(C)C)c1NC(=O)NCC1(c2ccccc2)CCCC1`, for which the Change is -61%.

In the case of `CCc1cccc(C(C)C)c1NC(=O)NCC1(c2ccccc2)CCCC1`, the Change is on record as -59%.

As for `CCc1cccc(CC)c1NC(=O)NCC1(c2ccccc2)CCCC1`, the Change was -63%.

Regarding `Cc1cccc(C(C)C)c1NC(=O)NCC1(c2ccccc2)CCCC1`, the Change is given as -65%.

On to `CC(C)c1cccc(C(C)C)c1NC(=O)NCC1(c2ccccc2)CCCCC1`, for which the Change was -73%.

As to `CCc1cccc(CC)c1NC(=O)NCC1(c2ccccc2)CCCCC1`, the Change is given as -60%.

Consider `Cc1cccc(C)c1NC(=O)NCC1(c2ccccc2)CCCCC1`, for which the Change is given as -44%.

Source of the values: ChEMBL document CHEMBL1126873, “Inhibitors of acyl-Coa:cholesterol acyltransferase. 4. A novel series of urea ACAT inhibitors as potential hypocholesterolemic agents” (J Med Chem, 1993).
